Published values pooled from the literature.
KIT D816V: Mast/stem cell growth factor receptor Kit (KIT, Homo sapiens, UniProt P10721, D816V)
KIT V559D: Mast/stem cell growth factor receptor Kit (KIT, Homo sapiens, UniProt P10721, V559D)
KIT L576P: Mast/stem cell growth factor receptor Kit (KIT, Homo sapiens, UniProt P10721, L576P)
KIT V559D/V654A: Mast/stem cell growth factor receptor Kit (KIT, Homo sapiens, UniProt P10721, V559D/V654A)

SMILES | target | effect on | action | technique | concentration | quantity | value
N#Cc1ccc(NC(=O)Nc2ccccc2)cc1 | Mast/stem cell growth factor receptor Kit (KIT, Homo sapiens, UniProt P10721, T670I/V559D) | cell-free assay |  | competition with immobilised ligand | 25 µM | remaining binding | 57%
CO[C@@H]1[C@H](N(C)C(=O)c2ccccc2)C[C@H]2O[C@]1(C)n1c3ccccc3c3c4c(c5c6ccccc6n2c5c31)C(=O)NC4 | KIT D816V | enzyme activity | inhibitor |  | 1 µM | inhibition | 96%
COc1ccc2oc(-c3ccc4nc(N)oc4c3)c/c(=N\c3ccccc3NC(=O)CCN)c2c1 | Mast/stem cell growth factor receptor Kit (KIT, Homo sapiens, UniProt P10721, V654A) | cell-free assay |  |  | 1 µM | remaining signal | 102%
COc1ccc2[nH]c3c4[nH]c5ccc(OC)cc5c4c4c(c3c2c1)C(=O)NC4=O | KIT V559D | binding |  |  | 1 µM | remaining binding | 9%
CCCCC(=O)Nc1ccc(-c2ccc3ncn(CCC)c(=O)c3c2)cn1 | KIT L576P | binding |  | competition with immobilised ligand | 0.5 µM | remaining binding | 87%
Cc1ccc(NC(=O)c2ccnc(C(F)(F)F)c2)cc1-c1cc(OCCO)nc(N2CCOCC2)c1 | KIT V559D/V654A | binding |  |  | 1 µM | remaining binding | 91%
C#Cc1cnc(Nc2ccnc(CO)c2)nc1Nc1ccccc1S(C)(=O)=NC#N (stereo not drawn) | Mast/stem cell growth factor receptor Kit (KIT, Homo sapiens, UniProt P10721) | cell-free assay |  |  | 1 µM | remaining signal | 73%
CC#CC(=O)N1CCC[C@H]1c1nc(-c2ccc(C(=O)Nc3ccccn3)cc2)c2c(N)nccn12 | KIT V559D/V654A | enzyme activity | inhibitor |  | 1 µM | inhibition | 0%
C[C@H]1CC[C@H](n2c3cnccc3c3cnc(Nc4ccc5c(n4)CCN(C(=O)CO)C5)nc32)CC1 | KIT D816V | cell-free assay |  |  | 1 µM | remaining signal | 3.6%
C=CC(=O)N1CCC([C@@H]2CCNc3c(C(N)=O)c(-c4ccc(Oc5ccccc5)cc4)nn32)CC1 | KIT L576P | enzyme activity | inhibitor |  | 1 µM | inhibition | 5%
CN1CCN(C(=O)c2ccc(NC(=O)Nc3ccc(N(C)c4ccnc(Nc5ccc(CS(C)(=O)=O)cc5)n4)cc3)cc2)CC1 | KIT D816V | binding |  |  | 1 µM | remaining binding | 23%
C1=C/COCc2cc(ccc2OCCN2CCCC2)Nc2nccc(n2)-c2cccc(c2)COC/1 | KIT V559D | binding |  |  | 0.1 µM | remaining binding | 3.7%
